Active and inactive are the calls of the source. The calls are words filed in the database; no cut-off is given here.
Assays:
H460 [1] = assay: Inhibition of PI3K in human H460 cells assessed as Akt phosphorylation at Ser 473 at 10 uM; type: cell-based
Method in brief: (§1)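 Human NSCLC H-460 cells; PI3K activity read as Akt phosphorylation at Ser 473 and mTOR activity as p70S6 kinase phosphorylation at Thr 389. Compounds were screened at 10 µM, and some up to 30 µM. Activity was reported as % inhibition. LY-294002 served as the reference inhibitor at 30 µM.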

[2] = molecular target: T1, Hypoxia inducible factors; HIF-1-alpha, HIF-2-alpha (Homo sapiens, UniProt Q16665+Q99814); assay: Inhibition of hypoxia-induced HIF1 activation in human U251HRE cells by cell based reporter gene assay
[3] = molecular target: Phosphatidylinositol 4,5-bisphosphate 3-kinase catalytic subunit alpha isoform (Homo sapiens, UniProt P42336); assay: Inhibition of human recombinant PI3K-alpha assessed as formation of PI3P from PI by cell free kinase assay
Sequence of Phosphatidylinositol 4,5-bisphosphate 3-kinase catalytic subunit alpha isoform (P42336 whole entry, canonical isoform): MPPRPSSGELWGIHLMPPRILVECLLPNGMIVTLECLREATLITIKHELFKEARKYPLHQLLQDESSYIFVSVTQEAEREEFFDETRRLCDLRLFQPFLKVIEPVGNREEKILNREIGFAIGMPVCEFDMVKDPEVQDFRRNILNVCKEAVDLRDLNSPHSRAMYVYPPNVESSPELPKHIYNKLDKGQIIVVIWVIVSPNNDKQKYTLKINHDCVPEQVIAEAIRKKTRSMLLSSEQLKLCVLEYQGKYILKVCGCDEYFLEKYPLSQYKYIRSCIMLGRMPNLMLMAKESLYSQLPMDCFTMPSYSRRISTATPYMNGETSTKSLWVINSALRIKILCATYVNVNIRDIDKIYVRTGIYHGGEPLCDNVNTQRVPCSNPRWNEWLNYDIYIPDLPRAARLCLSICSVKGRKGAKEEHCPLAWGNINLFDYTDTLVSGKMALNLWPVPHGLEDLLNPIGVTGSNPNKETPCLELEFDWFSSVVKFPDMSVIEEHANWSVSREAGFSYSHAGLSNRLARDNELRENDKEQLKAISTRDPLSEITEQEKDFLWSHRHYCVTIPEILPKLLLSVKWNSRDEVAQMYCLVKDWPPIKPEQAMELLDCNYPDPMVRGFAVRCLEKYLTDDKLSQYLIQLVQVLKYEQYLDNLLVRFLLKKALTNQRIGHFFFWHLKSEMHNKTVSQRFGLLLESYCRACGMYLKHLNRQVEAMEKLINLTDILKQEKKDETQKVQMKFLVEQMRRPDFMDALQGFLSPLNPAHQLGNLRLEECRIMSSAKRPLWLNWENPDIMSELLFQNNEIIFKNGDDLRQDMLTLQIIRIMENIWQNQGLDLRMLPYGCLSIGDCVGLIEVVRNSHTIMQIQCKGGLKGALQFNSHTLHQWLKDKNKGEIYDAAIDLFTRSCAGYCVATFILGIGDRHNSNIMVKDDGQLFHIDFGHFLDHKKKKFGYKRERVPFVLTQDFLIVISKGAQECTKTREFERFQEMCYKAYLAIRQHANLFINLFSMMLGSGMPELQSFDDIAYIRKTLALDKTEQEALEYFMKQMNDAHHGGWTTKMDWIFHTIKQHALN
Method in brief: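 Cell-free kinase assay with recombinant PI3Kα (p110α). The read-out was PI3P formed from the substrate phosphatidylinositol. An IC50 was derived.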

[4] = molecular target: Serine/threonine-protein kinase mTOR (Homo sapiens) (UniProt P42345); assay: Inhibition of mTOR in human H460 cells assessed as p70S6 phosphorylation at Thr 389 upto 30 uM; type: cell-based; method in brief: as §1
H460 [5] = assay: Inhibition of PI3K in human H460 cells assessed as Akt phosphorylation at Ser 473 upto 30 uM; type: cell-based; method in brief: as §1
[6] = molecular target: Hypoxia-inducible factor 1-alpha (Homo sapiens) (UniProt Q16665); assay: Inhibition of HIF1alpha
Sequence of Hypoxia-inducible factor 1-alpha (Homo sapiens) (Q16665 whole entry, looked up): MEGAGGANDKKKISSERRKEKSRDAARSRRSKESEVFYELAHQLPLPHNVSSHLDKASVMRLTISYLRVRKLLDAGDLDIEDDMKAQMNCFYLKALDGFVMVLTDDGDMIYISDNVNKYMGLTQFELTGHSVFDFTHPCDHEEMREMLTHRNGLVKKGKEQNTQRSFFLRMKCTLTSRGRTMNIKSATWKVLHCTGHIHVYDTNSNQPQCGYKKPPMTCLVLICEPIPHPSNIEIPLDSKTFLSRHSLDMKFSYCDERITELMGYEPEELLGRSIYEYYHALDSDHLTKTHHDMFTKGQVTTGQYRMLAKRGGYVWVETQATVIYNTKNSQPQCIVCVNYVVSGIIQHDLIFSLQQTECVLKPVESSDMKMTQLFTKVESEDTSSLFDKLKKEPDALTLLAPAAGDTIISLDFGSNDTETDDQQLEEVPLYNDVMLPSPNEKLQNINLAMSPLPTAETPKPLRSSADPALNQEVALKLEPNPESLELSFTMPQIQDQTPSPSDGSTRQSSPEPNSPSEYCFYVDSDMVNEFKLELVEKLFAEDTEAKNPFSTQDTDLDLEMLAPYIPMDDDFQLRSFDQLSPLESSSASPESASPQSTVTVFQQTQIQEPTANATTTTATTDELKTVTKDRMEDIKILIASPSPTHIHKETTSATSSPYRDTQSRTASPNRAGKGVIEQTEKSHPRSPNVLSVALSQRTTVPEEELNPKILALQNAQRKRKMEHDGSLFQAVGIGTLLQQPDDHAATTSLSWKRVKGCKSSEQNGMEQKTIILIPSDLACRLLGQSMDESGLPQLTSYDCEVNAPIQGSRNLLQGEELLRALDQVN
Method in brief: (§2)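 HRE-driven cell-based reporter gene assay of HIF-1 activation. Activation was induced by hypoxia (1% O2, 94% N2, 5% CO2) or by DFX. Compounds were tested up to 30 µM and an IC50 was derived. YC-1 served as the reference inhibitor.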

[7] = molecular target: Serine/threonine-protein kinase mTOR (Homo sapiens) (UniProt P42345); assay: Inhibition of mTOR in human H460 cells assessed as p70S6 phosphorylation at Thr 389 at 10 uM; type: cell-based; method in brief: as §1
[8] = molecular target: T1, Hypoxia inducible factors; HIF-1-alpha, HIF-2-alpha; assay: Inhibition of HIF1 in human U251HRE cells at 10 uM by Western blot; type: cell-based
Method in brief: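 U251-HRE-Luc cells were induced with DFX for 6 h in the presence of test compound at 10 µM, alongside untreated and DFX-only controls. HIF-1 was assessed by Western blot.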

H460 [9] = assay: Inhibition of PI3K in human H460 cells assessed as Akt phosphorylation at 3 uM by Western blot
H460 [10] = assay: Inhibition of PI3K in human H460 cells assessed as Akt phosphorylation at 10 uM by Western blot
[11] = molecular target: Serine/threonine-protein kinase mTOR (Homo sapiens) (UniProt P42345); assay: Inhibition of mTOR in human H460 cells assessed as 4E-BP1 phosphorylation at 10 uM by Western blot; type: cell-based
Method in brief: (§3)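 H460 cells were stimulated with 20% FCS in the presence of test compound at 3 or 10 µM, alongside untreated and FCS-only controls. Phosphorylation was assessed by Western blot.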

[12] = molecular target: Serine/threonine-protein kinase mTOR (Homo sapiens) (UniProt P42345); assay: Inhibition of mTOR in human H460 cells assessed as 4E-BP1 phosphorylation at 3 uM by Western blot; type: cell-based; method in brief: as §3
[13] = molecular target: Hypoxia-inducible factor 1-alpha (Homo sapiens) (UniProt Q16665); assay: Inhibition of HIF1-alpha at 30 uM; method in brief: as §2

Row | SMILES | inhibition (H460 [1]) [%] | Activity [2] | Activity [3] | Activity [4] | Activity (H460 [5]) | further results
1 | Fc1ccc(Oc2c3cc4c(cc3nc3occc23)OCO4)cc1 | 45 | inactive | inactive | inactive | – | –
2 | COc1ccc2c(Oc3cccnc3)c3ccoc3nc2c1 | 67 | inactive | inactive | inactive | – | –
3 | COc1ccc2c(Sc3ccc(Br)cc3)c3ccoc3nc2c1 | – | inactive | inactive | inactive | inactive | Activity [6]: inactive
4 | c1cn(-c2c3cc4c(cc3nc3occc23)OCO4)cn1 | 40 | inactive | inactive | – | – | inhibition [7]: 45%
5 | COc1cc2nc3occc3c(-n3ccnc3)c2cc1OC | 64 | inactive | inactive | inactive | – | –
6 | O=[N+]([O-])c1ccc(Sc2c3cc4c(cc3nc3occc23)OCO4)cc1 | – | inactive | inactive | – | inactive | inhibition [7]: 44%
7 | O=[N+]([O-])c1ccc(Oc2c3cc4c(cc3nc3occc23)OCO4)cc1 | – | inactive | inactive | – | inactive | inhibition [7]: 47%
8 | COc1ccc2c(Oc3cccc([N+](=O)[O-])c3)c3ccoc3nc2c1 | 43 | inactive | inactive | inactive | – | –
9 | COc1ccc2c(Sc3ccc(C(=O)O)cc3)c3ccoc3nc2c1 | – | inactive | inactive | inactive | inactive | Activity [6]: inactive
10 | COc1ccc2c(N3CCN(C(C)=O)CC3)c3ccoc3nc2c1 | 58 | inactive | inactive | inactive | – | –
11 | COc1ccc2c(Sc3ccc([N+](=O)[O-])cc3)c3ccoc3nc2c1 | 48 | – | – | – | – | Activity [8]: Active; inhibition [7]: 49%; IC50 [2]: 3 µM; Activity (H460 [9]): Active; Activity [6]: Active; IC50 [3]: 4 µM; Activity (H460 [10]): Active; Activity [11]: Active; Activity [12]: Active
12 | COc1cc2nc3occc3c(Sc3ccc([N+](=O)[O-])cc3)c2cc1OC | – | inactive | inactive | inactive | inactive | –
13 | COc1ccc2c(OC)c3ccoc3nc2c1 | – | – | – | inactive | inactive | Activity [13]: inactive
14 | COc1ccc2c([S+]([O-])c3ccc([N+](=O)[O-])cc3)c3ccoc3nc2c1 (centres undefined) | – | inactive | inactive | inactive | inactive | Activity [6]: inactive
15 | O=[N+]([O-])c1cn(-c2c3cc4c(cc3nc3occc23)OCO4)cn1 | 57 | inactive | inactive | inactive | – | –
16 | N#Cc1ccc(Oc2c3cc4c(cc3nc3occc23)OCO4)cc1 | 58 | inactive | inactive | inactive | – | –
17 | COc1ccc2c(Sc3ccc(C#N)cc3)c3ccoc3nc2c1 | – | inactive | inactive | inactive | inactive | Activity [6]: inactive
18 | COc1ccc2c(-n3ccnc3)c3ccoc3nc2c1 | 64 | inactive | inactive | inactive | – | –
19 | COc1ccc2c(Nc3ccc(C(C)=O)cc3)c3ccoc3nc2c1 | – | inactive | inactive | – | inactive | inhibition [7]: 53%
20 | COc1cc2nc3occc3c(Oc3cccnc3)c2cc1OC | 43 | inactive | inactive | inactive | – | –
21 | COc1cc2nc3occc3c(-n3cnc([N+](=O)[O-])c3)c2cc1OC | 58 | inactive | inactive | inactive | – | –
22 | O=c1cc(N2CCOCC2)oc2c(-c3ccccc3)cccc12 | – | – | – | – | – | inhibition (H460 [5]): 40%; inhibition [4]: 45%
23 | c1cncc(Oc2c3cc4c(cc3nc3occc23)OCO4)c1 | – | inactive | inactive | – | inactive | inhibition [7]: 51%
